Published values gathered from unrelated publications.

With `c1ccc(-c2nc(N3CCC(c4ccccn4)C3)c3ccccc3n2)nc1` (centres unmarked) the Papp was 22.6 ×10⁻⁶ cm/s (PAMPA; 10 µM; 3 h; pH 7.4).
For `CC(C)c1noc(C2CCN(c3ncnc(Nc4ccc(S(C)(=O)=O)cc4F)c3[N+](=O)[O-])CC2)n1`, the Papp was 3.02 ×10⁻⁶ cm/s (PAMPA-BBB; 0.5 µM; 4 h; pH 7.4).
`O=c1[nH]c2c(-c3ccccc3)csc2c(=O)n1O` gave a Papp of 1.5 ×10⁻⁶ cm/s (PAMPA; 10 µM; 5 h).
`N#Cc1ccc(/C=C/CN(CC[C@H](N)C(=O)O)C[C@H]2O[C@@H](n3cnc4c(N)ncnc43)[C@H](O)[C@@H]2O)cc1` has a Papp of 0.01 ×10⁻⁶ cm/s (PAMPA; 200 µM; 5 h).
`N=c1c2c(-c3ccccc3)cn(Cc3ccccc3)c2ncn1CCO` gave a Papp of 1270 ×10⁻⁶ cm/s (PAMPA; 50 µM; 30 min).
For `COC(=O)c1cccc(-c2cccc(Nc3nccc(NC4CCCCC4)n3)c2)c1`, the Papp was 76.9 ×10⁻⁶ cm/s (PAMPA; 50 nM; 30 min).
`COc1ccc(Nc2nc(-c3ccccn3)nc3ccccc23)cc1` has a Papp of 36.3 ×10⁻⁶ cm/s (PAMPA; 10 µM; 3 h; pH 7.4).
For `CC[C@@H](C)[C@@H]1NC(=O)[C@@H](Cc2ccccc2)OC(=O)CN(C)C(=O)[C@H]([C@H](C)CC)NC(=O)[C@@H](Cc2ccccc2)OC(=O)CN(C)C1=O`, the Papp was 28 ×10⁻⁶ cm/s (PAMPA).
`O=c1[nH]c2cc(-c3ccc(Cl)cc3)sc2c(=O)n1O` gave a Papp of 1 ×10⁻⁶ cm/s (PAMPA; 10 µM; 5 h).
For `CNc1ccnc(Nc2cccc(-c3cccnc3)c2)n1`, the Papp was 2250 ×10⁻⁶ cm/s (PAMPA; 50 nM; 30 min).
The Papp of `Cc1cc(C)c2cc(C(=O)NC3CCCCCCC3)[nH]c2c1` is reported as 0.18 ×10⁻⁶ cm/s (PAMPA; 16 h).
`COC(=O)[C@H](C)Nc1ccnc(Nc2cccc(-c3cccnc3)c2)n1` gave a Papp of 1910 ×10⁻⁶ cm/s (PAMPA; 50 nM; 30 min).
With `C[C@@H](NC(=O)[C@@H](CC(=O)N1CCC(N2CCCCC2)CC1)N1C(=O)[C@@H](N2C(=O)OC[C@@H]2c2ccccc2)[C@H]1/C=C/c1cccc(F)c1)c1ccccc1` the Papp was > 4 ×10⁻⁶ cm/s (PAMPA-BBB; 25 µg/mL; 18 h; pH 7.4).
`CC(=O)CC(c1ccccc1)c1c(O)c2ccccc2oc1=O` (centres unmarked) has a Papp of 1.5 ×10⁻⁶ cm/s (PAMPA; 10 µM; 24 h; pH 7.4).
`CN(C)CCn1cnc2c(c(-c3ccccc3)c(-c3ccccc3)n2Cc2ccccc2)c1=N` has a Papp of 1360 ×10⁻⁶ cm/s (PAMPA; 50 µM; 30 min).
`c1ccc(-c2nc(NCCn3ccnc3)c3ccccc3n2)nc1` gave a Papp of 8.4 ×10⁻⁶ cm/s (PAMPA; 10 µM; 3 h; pH 7.4).
`O=C(O)c1ccc2c(c1)nc(Nc1cccc(Cl)c1)c1ccncc12` has a Papp of 0.728 ×10⁻⁶ cm/s (PAMPA; 5 h; pH 7.4).
With `N=c1c2c(-c3ccccc3)cn(Cc3ccccc3)c2ncn1C1CCOCC1` the Papp was 1730 ×10⁻⁶ cm/s (PAMPA; 50 µM; 30 min).
With `CC[C@H](C)[C@@H]1NC(=O)[C@@H](Cc2ccccc2)OC(=O)CNC(=O)[C@H]([C@@H](C)CC)NC(=O)[C@@H](Cc2ccccc2)OC(=O)CNC1=O` the Papp was 47 ×10⁻⁶ cm/s (PAMPA).
`c1ccc(-c2cccc(Nc3nccc(NC4CCCCC4)n3)c2)nc1` gave a Papp of 1530 ×10⁻⁶ cm/s (PAMPA; 50 nM; 30 min).
`Cc1sc2[nH]c(=O)n(O)c(=O)c2c1C` has a Papp of 1 ×10⁻⁶ cm/s (PAMPA; 10 µM; 5 h).
For `c1ccc(-c2nc(N3CCC(c4ccccn4)C3)c3ccccc3n2)cc1` (centres unmarked), the Papp was 42.4 ×10⁻⁶ cm/s (PAMPA; 10 µM; 3 h; pH 7.4).
With `O=C(CCCN1CCC(O)(c2ccc(Cl)cc2)CC1)c1ccc(F)cc1` the Papp was 21.4 ×10⁻⁶ cm/s (PAMPA-BBB; 50 µM; 16 h; pH 7.4).
The Papp of `c1cncc(-c2cccc(Nc3nccc(NC4CCNCC4)n3)c2)c1` is reported as 8.2 ×10⁻⁶ cm/s (PAMPA; 50 nM; 30 min).
With `O=c1[nH]c2scc(-c3ccc(Cl)cc3)c2c(=O)n1O` the Papp was 0.5 ×10⁻⁶ cm/s (PAMPA; 10 µM; 5 h).
`COc1ccc(C(CO)Nc2ncnc3sc(-c4ccccc4)cc23)cc1` (centres unmarked) has a Papp of 240 ×10⁻⁶ cm/s (PAMPA).
The Papp of `c1ccc(-c2nc(NCc3ccco3)c3ccccc3n2)nc1` is reported as 22.8 ×10⁻⁶ cm/s (PAMPA; 10 µM; 3 h; pH 7.4).
`CC(C)Nc1ccnc(Nc2ccccc2-c2ccccc2)n1` gave a Papp of 2360 ×10⁻⁶ cm/s (PAMPA; 50 nM; 30 min).
`N=c1c2c(-c3ccccc3)c(-c3ccccc3)n(Cc3ccccc3)c2ncn1[C@H]1CC[C@H](O)CC1` gave a Papp of > 1000 ×10⁻⁶ cm/s (PAMPA; 50 µM; 30 min).
`Cc1cc(-c2ccc(Sc3cc(=O)n(O)c(=O)[nH]3)cc2)ccc1F` has a Papp of 1.1 ×10⁻⁶ cm/s (PAMPA; 10 µM; 5 h).
The Papp of `C[C@@H](NC(=O)[C@@H](CC(=O)N1CCC(N2CCCCC2)CC1)N1C(=O)[C@@H](N2C(=O)OC[C@@H]2c2ccccc2)[C@H]1/C=C/c1cccc(I)c1)c1ccccc1` is reported as 2 to 4 ×10⁻⁶ cm/s (PAMPA-BBB; 25 µg/mL; 18 h; pH 7.4).
The Papp of `c1ccc(-c2nc(NCc3nc4ccccc4o3)c3ccccc3n2)nc1` is reported as 27.8 ×10⁻⁶ cm/s (PAMPA; 10 µM; 3 h; pH 7.4).
`CCN1CC(=O)NC(CC(C)C)C(=O)N(C)C(C)C(=O)NC(CC(C)C)C(=O)N2CCCC2C(=O)N(CC2CCCCC2)CC(=O)NC(CC(C)C)C(=O)N(C)C(C)C(=O)NC(Cc2ccccc2)C(=O)N2CCCC2C1=O` (centres unmarked) has a Papp of 18 ×10⁻⁶ cm/s (PAMPA).
With `CCN1CCc2c(sc3[nH]c(=O)n(O)c(=O)c23)C1` the Papp was 0.08 ×10⁻⁶ cm/s (PAMPA; 10 µM; 5 h).
`Cc1noc(C)c1-c1ccc2nc(-c3cnn(CC(C)(C)O)c3)nc(N3CCOC[C@@H]3c3ccccc3)c2c1` has a Papp of 1180 ×10⁻⁶ cm/s (PAMPA).
The Papp of `O=c1[nH]c2scc(-c3ccccc3)c2c(=O)n1O` is reported as 0.4 ×10⁻⁶ cm/s (PAMPA; 10 µM; 5 h).
For `Cc1cc(N)nc(C#CCCN(C)C)c1`, the Papp was 4.7 ×10⁻⁶ cm/s (PAMPA-BBB; 200 µM; 17 h).
`CC(C)Nc1ccnc(Nc2cccc(-n3ccnc3)c2)n1` has a Papp of 2070 ×10⁻⁶ cm/s (PAMPA; 50 nM; 30 min).
`Cn1nccc1-c1nc(N2CCC(c3ccccn3)C2)c2ccccc2n1` (centres unmarked) has a Papp of 49.3 ×10⁻⁶ cm/s (PAMPA; 10 µM; 3 h; pH 7.4).
`N=c1c2c(-c3ccccc3)cn(Cc3ccccc3)c2ncn1Cc1ccco1` gave a Papp of 1740 ×10⁻⁶ cm/s (PAMPA; 50 µM; 30 min).
`CC(C)Nc1ccnc(Nc2cccc(-c3nccs3)c2)n1` gave a Papp of 1960 ×10⁻⁶ cm/s (PAMPA; 50 nM; 30 min).
`c1ccc(-c2nc(N3CCc4nc[nH]c4C3)c3ccccc3n2)nc1` gave a Papp of 11.8 ×10⁻⁶ cm/s (PAMPA; 10 µM; 3 h; pH 7.4).
With `Cc1csc2[nH]c(=O)n(O)c(=O)c12` the Papp was 0.2 ×10⁻⁶ cm/s (PAMPA; 10 µM; 5 h).
With `N=c1c2c(-c3ccccc3)c(-c3ccccc3)n(Cc3ccc(OC(F)(F)F)cc3)c2ncn1[C@H]1CC[C@@H](O)CC1` the Papp was 1250 ×10⁻⁶ cm/s (PAMPA; 50 µM; 30 min).
